Laboratory results as given in ChEMBL document CHEMBL4732034, “Amino alcohol acrylonitriles as broad spectrum and tumour selective cytotoxic agents” (RSC Med Chem, 2021).

Key:
[1] = target: T1, Aryl hydrocarbon receptor (Homo sapiens, UniProt P35869); assay: Activation of AhR in human HT29-Lucia cells expressing secreted Lucia luciferase reporter gene assessed as increase in receptor transactivation by measuring fold increase in reporter activity at 5 uM measured after 48 hrs by luciferase reporter gene assay relative to control; assay type: cell-based; details: HT-29, human, read-out: FC
T1 sequence (P35869 whole entry): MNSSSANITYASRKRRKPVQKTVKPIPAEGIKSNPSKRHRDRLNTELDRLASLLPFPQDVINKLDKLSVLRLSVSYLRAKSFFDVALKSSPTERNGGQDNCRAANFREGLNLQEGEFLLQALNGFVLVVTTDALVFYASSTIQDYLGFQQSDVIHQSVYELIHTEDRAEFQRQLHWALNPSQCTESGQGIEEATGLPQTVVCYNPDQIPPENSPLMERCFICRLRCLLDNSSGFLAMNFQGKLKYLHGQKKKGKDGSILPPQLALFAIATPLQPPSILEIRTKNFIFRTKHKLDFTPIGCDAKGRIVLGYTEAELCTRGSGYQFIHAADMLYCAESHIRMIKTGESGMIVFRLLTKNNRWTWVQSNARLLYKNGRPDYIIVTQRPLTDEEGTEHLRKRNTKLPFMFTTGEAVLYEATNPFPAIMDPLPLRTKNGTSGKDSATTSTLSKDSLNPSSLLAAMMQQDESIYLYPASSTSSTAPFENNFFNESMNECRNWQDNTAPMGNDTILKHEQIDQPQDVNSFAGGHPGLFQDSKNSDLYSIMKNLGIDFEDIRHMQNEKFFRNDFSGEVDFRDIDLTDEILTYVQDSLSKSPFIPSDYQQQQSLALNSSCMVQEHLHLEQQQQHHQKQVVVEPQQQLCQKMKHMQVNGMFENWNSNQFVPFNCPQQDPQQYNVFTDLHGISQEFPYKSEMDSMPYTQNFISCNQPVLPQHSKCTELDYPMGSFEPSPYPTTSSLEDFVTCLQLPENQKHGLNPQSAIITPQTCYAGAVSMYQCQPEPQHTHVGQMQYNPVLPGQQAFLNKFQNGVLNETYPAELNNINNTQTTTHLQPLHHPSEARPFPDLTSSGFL
Procedure, shortened: (§1)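 HT29-Lucia cells (stable secreted Lucia luciferase reporter under a minimal promoter with the human CYP1A1 regulatory sequence, six DREs) were grown without antibiotics for 24 h before compound addition. At 24 and 48 h, supernatant was read by luminescence with QUANTI-Luc. Assays were run twice, and values are fold-change versus DMSO-treated cells. FICZ and CH223191 (5 μM) were included as controls.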

[2] = target: T1, Aryl hydrocarbon receptor; assay: Activation of AhR in human HT29-Lucia cells expressing secreted Lucia luciferase reporter gene assessed as increase in receptor transactivation by measuring fold increase in reporter activity at 5 uM measured after 24 hrs by luciferase reporter gene assay relative to control; assay type: cell-based; details: HT-29, human, read-out: FC; procedure, shortened: as §1
[3] = system: U-87 MG; assay: Cytotoxicity against human U87 cells assessed as growth inhibition measured after 72 hrs by SRB assay; assay type: functional, U-87MG ATCC
Procedure, shortened: (§2)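 Cancer lines were kept in DMEM with 10% FBS and glutamine at 37 °C, 5% CO2, and seeded at 2500–4000 cells per well in duplicate. Compound (from 40 mM DMSO stocks) was added 24 h after plating and left for 72 h. Cells were TCA-fixed, stained with SRB and read at 540 nm. GI50 came from an eight-point dose-response, using the change from day-0 optical density, with three to four independent replicates.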

[4] = system: A2780; assay: Cytotoxicity against human A2780 cells assessed as growth inhibition measured after 72 hrs by SRB assay; assay type: functional; procedure, shortened: as §2
[5] = system: NCI-H460; assay: Cytotoxicity against human H460 cells assessed as growth inhibition measured after 72 hrs by SRB assay; assay type: functional; procedure, shortened: as §2
[6] = system: A-431; assay: Cytotoxicity against human A431 cells assessed as growth inhibition measured after 72 hrs by SRB assay; assay type: functional; procedure, shortened: as §2
[7] = system: DU-145; assay: Cytotoxicity against human DU-145 cells assessed as growth inhibition measured after 72 hrs by SRB assay; assay type: functional; procedure, shortened: as §2
[8] = system: BE(2)-C; assay: Cytotoxicity against human BE2C cells assessed as growth inhibition measured after 72 hrs by SRB assay; assay type: functional; procedure, shortened: as §2
[9] = Cytotoxicity against human SJG2 cells assessed as growth inhibition measured after 72 hrs by SRB assay; assay type: functional; details: SJ-G2; procedure, shortened: as §2
[10] = system: MIA PaCa-2; assay: Cytotoxicity against human MIA cells assessed as growth inhibition measured after 72 hrs by SRB assay; assay type: functional; procedure, shortened: as §2
[11] = system: HT-29; assay: Cytotoxicity against human HT29 cells assessed as growth inhibition measured after 72 hrs by SRB assay; assay type: functional; procedure, shortened: as §2
[12] = system: MCF7; assay: Cytotoxicity against human MCF-7 cells assessed as growth inhibition measured after 72 hrs by SRB assay; assay type: functional; procedure, shortened: as §2
[13] = Cytotoxicity against human MCF10A cells assessed as growth inhibition measured after 72 hrs by SRB assay; assay type: cell-based, MCF-10A
[14] = system: MDA-MB-468; assay: Cytotoxicity against human MDA-MB-468 cells assessed as growth inhibition measured after 72 hrs by SRB assay; assay type: functional; procedure, shortened: as §2
[15] = system: T47D; assay: Cytotoxicity against human T47D cells assessed as growth inhibition measured after 72 hrs by SRB assay; assay type: functional; procedure, shortened: as §2
[16] = target: T1, Aryl hydrocarbon receptor; assay: Activation of AhR in human HT29-Lucia cells expressing secreted Lucia luciferase reporter gene assessed as increase in receptor transactivation by measuring fold increase in reporter activity at 25 uM measured after 24 hrs by luciferase reporter gene assay relative to control; assay type: cell-based; details: HT-29, human, read-out: FC; procedure, shortened: as §1
[17] = target: T2, CYP1A1 (Homo sapiens, UniProt P35869); assay: Activation of AhR in human MDA-MB-468 cells assessed as fold increase in CYP1A1 mRNA expression at 5 uM measured after 8 hrs by qPCR assay relative to control; assay type: cell-based; details: read-out: FC
T2 sequence (P35869 whole entry): T1 sequence (P35869 whole entry)
Procedure, shortened: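 MDA-MB-468 cells were exposed for 8 h, then total RNA was extracted. CYP1A1 was quantified by qPCR with β2M as reference: 95 °C for 5 min, then 40 cycles of 95 °C for 5 s and 60 °C for 10 s. Fold change was calculated by the comparative Ct method.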

[18] = Selectivity index, ratio of GI50 for human MCF10A cells to GI50 for human MCF-7 cells by SRB assay; assay type: toxicity; details: MCF10A cells versus MCF-7 cells, read-out: RatioGI50
Procedure, shortened: (§3)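 Fold selectivity is the MCF10A GI50 divided by the cancer-line GI50. Each GI50 is from the 72 h SRB assay: eight-point dose-response, day-0 optical density baseline, three to four separate replicates.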

[19] = Selectivity index, ratio of GI50 for human MCF10A cells to GI50 for human MDA-MB-468 cells by SRB assay; assay type: toxicity; details: MCF10A cells versus MDA-MB-468 cells, read-out: RatioGI50; procedure, shortened: as §3
[20] = Selectivity index, ratio of GI50 for human MCF10A cells to GI50 for human T47D cells by SRB assay; assay type: toxicity; details: MCF10A cells versus T47D cells, read-out: RatioGI50; procedure, shortened: as §3
[21] = target: T1, Aryl hydrocarbon receptor; assay: Activation of AhR in human HT29-Lucia cells expressing secreted Lucia luciferase reporter gene assessed as increase in receptor transactivation by measuring fold increase in reporter activity at 25 uM measured after 48 hrs by luciferase reporter gene assay relative to control; assay type: cell-based; details: HT-29, human, read-out: FC; procedure, shortened: as §1
[22] = Selectivity index, ratio of GI50 for human MCF10A cells to GI50 for human H460 cells by SRB assay; assay type: toxicity; details: MCF10A cells versus H460 cells, read-out: RatioGI50; procedure, shortened: as §3

Compound: Cc1ccccc1/N=N/c1ccc(NC(=O)c2ccnn2C)c(C)c1
- fold induction at 5 µM [1]: 0.59
- fold induction at 5 µM [2]: 0.69

Compound: N#C/C(=C\c1ccc(OCC(O)CN2CCN(c3ccc(C#N)cc3)CC2)cc1)c1ccc(Cl)c(Cl)c1 (racemic)
- GI50 [3]: > 50 µM
- GI50 [4]: 15 µM
- GI50 [5]: > 50 µM
- GI50 [6]: 20 µM
- GI50 [7]: 17 µM
- GI50 [8]: 31 µM
- GI50 [9]: > 50 µM
- GI50 [10]: > 50 µM
- GI50 [11]: 50 µM
- GI50 [12]: 5.8 µM
- GI50 at 72 h [13]: 47 µM
- GI50 [14]: 6 µM
- GI50 [15]: 2.3 µM
- fold induction at 25 µM [16]: 1.69
- fold induction at 8 h, 5 µM [17]: 7.6
- selectivity ratio [18]: 8.1
- selectivity ratio [19]: 7.8
- selectivity ratio [20]: 20
- fold induction at 25 µM [21]: 1.84

Compound: N#C/C(=C\c1ccc(OCC(O)CN2CCN(c3ccccc3F)CC2)cc1)c1ccc(Cl)c(Cl)c1 (racemic)
- GI50 [3]: 20 µM
- GI50 [4]: 17 µM
- GI50 [5]: 1.6 µM
- GI50 [6]: 14 µM
- GI50 [7]: 18 µM
- GI50 [8]: 21 µM
- GI50 [9]: 18 µM
- GI50 [10]: 24 µM
- GI50 [11]: 5.4 µM
- GI50 [12]: 11 µM
- GI50 at 72 h [13]: 15 µM
- selectivity ratio [22]: 9.3
